High-throughput results as filed in PubChem BioAssay.
Rows were chosen to be rich in hits. Some 3.7% of all compounds tested hit in one or more screens of this group.
KCNQ1 block = inhibitors of human KCNQ1 channel, primary screen, cell-based, thallium flux, high-throughput; Potassium voltage-gated channel subfamily KQT member 1 (Homo sapiens), P51787; CHO-K1 KCNQ1, FluxOR thallium flux fluorescence; hits give high values; B-score at 10 µM; hit rate 1.3% among 310,000; AID 2642, 2010;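 active = compounds whose thallium flux B-score, printed positive for inhibition, exceeds three library SD while starting fluorescence stays within three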;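 also: channel opened by potassium depolarization with thallium stimulus after 20 min compound exposure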
Target sequence (P51787 whole entry, looked up): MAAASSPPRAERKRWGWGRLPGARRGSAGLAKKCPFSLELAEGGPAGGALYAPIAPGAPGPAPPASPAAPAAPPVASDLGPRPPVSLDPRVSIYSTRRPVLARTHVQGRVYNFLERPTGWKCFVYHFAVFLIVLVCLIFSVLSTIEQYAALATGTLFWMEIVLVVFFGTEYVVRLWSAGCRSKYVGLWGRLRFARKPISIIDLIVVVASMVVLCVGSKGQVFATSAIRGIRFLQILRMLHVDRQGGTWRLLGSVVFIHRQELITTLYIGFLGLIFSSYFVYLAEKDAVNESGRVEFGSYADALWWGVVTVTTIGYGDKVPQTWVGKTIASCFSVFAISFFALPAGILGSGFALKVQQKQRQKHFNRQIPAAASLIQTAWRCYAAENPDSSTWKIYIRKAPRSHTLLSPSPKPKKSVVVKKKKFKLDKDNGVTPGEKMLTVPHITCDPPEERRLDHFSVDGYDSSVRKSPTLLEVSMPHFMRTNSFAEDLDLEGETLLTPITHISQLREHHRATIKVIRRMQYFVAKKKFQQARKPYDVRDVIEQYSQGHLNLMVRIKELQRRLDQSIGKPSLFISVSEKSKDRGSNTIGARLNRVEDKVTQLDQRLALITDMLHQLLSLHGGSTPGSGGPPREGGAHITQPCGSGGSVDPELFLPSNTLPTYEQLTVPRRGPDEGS
KCNQ1 pot = potentiators or activators of KCNQ1 channel, primary screen, cell-based, thallium flux, high-throughput; Potassium voltage-gated channel subfamily KQT member 1 (Homo sapiens), P51787; CHO-K1 KCNQ1, thallium flux FluxOR fluorescence; hits give high values; B-score at 10 µM; hit rate 0.35% among 310,000;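 active = fluorescence ratio B-score, a plate-corrected score, at least three library SD, with initial intensity B-score within 5 SD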
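Assay system: CHO-K1 cells stably expressing KCNQ1. Medium: assay buffer for compound exposure, DMSO matched across wells. Timing: 37 °C overnight plating, 90-min dark dye load, 20-min compound pretreatment. Signal: kinetic FluxOR fluorescence, 10 s baseline plus 110 s post-stimulus.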
Kir21 inh = inhibitors of mouse Kir2.1 inward-rectifier potassium channel; B-score at 10 µM; HEK293-Kir2.1, FluxOR thallium flux fluorescence; hits give low values; Inward rectifier potassium channel 2 (Mus musculus), P35561; hit rate 0.85% among 310,000;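 active = fluorescence ratio B-score at or below minus 3 SD of library scores, with starting-brightness B-score within 2 SD, cut at about -4.2 in these data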;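 also: channel flux triggered by added potassium and thallium sulfate stimulus; B-score of peak minus minimum fluorescence over baseline after thallium stimulus; more negative B-score means stronger Kir2.1 block with less thallium influx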
KCNK3 block = human KCNK3 channel inhibitors, primary screen, CHO cells, FluxOR thallium flux, B-score | FluxOR fluorescence; hits give low values | B-score at 10 µM | hit rate 0.84% among 340,000 | AID 602410, 2012 | Potassium channel subfamily K member 3 (Homo sapiens), O14649;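 active = B-score under library mean minus 4 SD, starting fluorescence ratio at most library mean plus 5 SD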;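 also: more negative B-score means stronger inhibition of thallium flux through KCNK3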
KCNK9 block = KCNK9 potassium channel inhibitors, primary screen, HEK293 cells, thallium flux; Potassium channel subfamily K member 9 (Homo sapiens), Q9NPC2; FluxOR thallium flux fluorescence; hits give low values; B-score at 10 µM; hit rate 1.2% among 310,000;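 active = ratio B-score over 3 SD below the library mean, with starting fluorescence within 5 SD of its mean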;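 also: negative B-score means less thallium flux so channel inhibition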
hERG protect = hERG rescue from dofetilide block, primary screen, cell-based, CHO-hERG, FluxOR thallium flux, dofetilide IC70; Voltage-gated inwardly rectifying potassium channel KCNH2 (Homo sapiens), Q12809; dofetilide IC70 present; activation (rescue from dofetilide block), less the hit threshold, % at 10 µM; hit rate 0.51% among 310,000; AID 1511, 2009;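 active = activation above the mean of controls blocked by dofetilide plus 5 SD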;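 also: thallium influx through hERG after potassium depolarization seen as dye fluorescence rise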
Active calls of the source: *; i = inactive; · = not tested or not shown.

SMILES | KCNQ1 block | KCNQ1 pot | Kir21 inh | KCNK3 block | KCNK9 block | hERG protect
O=C1C2CC(O)CN2C(=S)N1Cc1ccccc1 (configuration not stated) | i | i | -0.89 | i | i | -7.2
CCOc1cc(CNc2ccccc2)cc(Br)c1OCc1ccccc1F | i | i | -0.02 | i | -7.64* | -6.3
Cc1ccsc1/C=N/Nc1ncc(Cl)cc1Cl | 6* | i | -0.65 | i | i | -9.0
Cc1cccnc1NCc1ccc(O)c2ncccc12 | i | i | 1.55 | i | i | 6.8*
O=C(CSCC(=O)N1CCOCC1)Nc1nc(-c2ccccc2)cs1 | i | i | -0.13 | i | i | -7.1
N#CC(c1ccccc1)c1ccc2c(C(F)(F)F)cc(C(F)(F)F)nc2n1 (configuration not stated) | i | i | 0.42 | i | i | -1.5
CC(=O)OC[C@H]1O[C@@H](n2ncc(=O)[nH]c2=O)[C@H](OC(C)=O)[C@@H]1OC(C)=O | i | i | 1.23 | · | i | -3.1
C=CCN1C(=O)C(CC(=O)Nc2ccccc2)SC1=Nc1ccc(S(N)(=O)=O)cc1 (configuration not stated) | i | i | -2.12 | i | i | -1.3
COc1cccc(CNS(=O)(=O)c2cc(CN3C(=O)c4cccnc4C3=O)ccc2OC)c1 | i | i | 0.04 | i | i | -8.6
CCOc1ccc(N=Nc2ccc(O)c3ncccc23)cc1 | i | i | 1.68 | i | i | 10.6*
CCOC(=O)Nc1ccc2c(c1)Sc1ccccc1N2C(=O)CCN1CCOCC1 | i | i | -0.04 | i | i | -9.7
CCOC(=O)CS(=O)(=O)c1nc(-c2ccc(F)cc2)cc(C(F)(F)F)n1 | i | 9* | -4.48* | i | i | -26.0
O=C(COC(=O)C1=COCCO1)NCc1ccc(F)cc1 | i | i | 1.07 | i | i | -16.8
O=C(N1CCC(n2nc(-c3ccccc3)oc2=O)CC1)C1(c2ccc(Cl)cc2)CC1 | i | i | -1.61 | i | i | -9.8
CCOc1ccccc1N(CC(=O)NCC1CCCO1)C(=O)CCC(=O)Nc1nccs1 (configuration not stated) | i | i | 1.76 | i | i | 0.8
COc1ccc(Cc2c(O)nc(SCC(=O)NC34CC5CC(CC(C5)C3)C4)[nH]c2=O)cc1 | i | i | -0.88 | i | i | -7.1
CS(=O)(=O)c1nc(-c2cccs2)cc(C(F)(F)F)n1 | i | i | -5.97* | · | i | -20.6
COc1ccc(CC(=O)NC2CCCCCC2)c(OC)c1 | i | i | -1.02 | i | i | -11.6
COc1ccc(C(=O)N(C)Cc2ccccn2)cc1OC1CCN(C(C)C)CC1 | i | i | -0.57 | i | i | -7.6
CSc1nc(C)c(Cc2ccccc2)c(=O)[nH]1 | i | i | -0.38 | i | i | -4.6
Cc1cccc(C)c1Nc1nnc(SCc2cc([N+](=O)[O-])cc3c2OCOC3)s1 | i | i | -2.82 | i | -6.71* | -15.4
CN(C)CCCN(C(=O)c1ccc(S(=O)(=O)N2CCCCCC2)cc1)c1nc2ccc(F)cc2s1 | i | i | -4.95* | i | i | -20.0
CCN1C(=O)/C(=C2\SC(=S)N(NC(=O)c3ccccc3O)C2=O)c2ccccc21 | 10* | i | 1.06 | i | i | -26.1
CCC1(c2ccc(Cl)cc2)NC(=S)N(c2ccccc2)N1 (configuration not stated) | i | 40* | -0.07 | i | i | 48.9*
CC(=O)OCCN(C)c1cc(SC(C)C)c2nonc2c1[N+](=O)[O-] | i | i | -0.2 | i | i | 7.4*
SMILES | KCNQ1 block | KCNQ1 pot | Kir21 inh | KCNK3 block | KCNK9 block | hERG protect
CCC(=O)Oc1ccc(C(=O)Nc2ccc3c(c2)OCO3)cc1 | i | i | 0.31 | i | i | -10.4
Cc1ccc(COC(=O)c2cccc(S(=O)(=O)N3CCCCC3)c2)cc1 | · | · | · | -11* | · | ·
COc1ccc(OC)c(/C=N\NC(=O)c2cc3c(ccc4ccccc43)o2)c1 | i | i | 1.99 | i | i | -7.4
CC(C)(O)C#Cc1ccc(CN2CCN(Cc3ccsc3)C(CCO)C2)s1 (configuration not stated) | i | i | 0.39 | i | i | -11.8
Cc1ccc(N2CCN(Cc3ccccc3)CC2=O)c(C)c1 | i | i | -0.44 | i | i | -7.5
O=C1C2C3C=CC(C3)C2C(=O)N1/N=C/c1cc(Br)cc([N+](=O)[O-])c1O (configuration not stated) | 7* | i | 2.17 | i | i | -6.3
CCC(C)Nc1ccc(NC(C)CC)cc1 (configuration not stated) | · | · | · | -8.93* | · | ·
Cn1c(CNc2cccc(Cl)c2)nnc1SCC(=O)OC1CCCCC1 | i | i | -4.22* | i | i | -11.3
Cc1ccc(C(=O)NC(=S)NNC(=O)COc2ccc([N+](=O)[O-])cc2)cc1 | i | 8* | 1 | i | i | -7.7
Cc1noc(C)c1CSc1ncnc2sc3c(c12)CCCCC3 | i | 11* | -0.14 | i | i | 35.1*
C(=C\c1ccccc1)/CSc1nnc(-c2ccncc2)n1Cc1ccco1 | i | i | -5.13* | i | i | -8.2
CC(C#N)Sc1ncnc2sc(-c3ccccc3)cc12 (configuration not stated) | 6* | i | -0.74 | i | i | -4.1
CCn1c(=O)c(C(=O)NCCc2ccc(Cl)cc2)c(O)c2ccccc21 | i | i | 0.26 | i | i | -5.7
CC(=O)N1C(=O)c2cccc3cccc(c23)C(=O)N1C(C)=O | i | i | 0.35 | · | i | -0.7
COc1ccc2nc(N=Nc3ccc(O)c4ccccc34)sc2c1 | i | 18* | -3.23 | i | i | 10.9*
Clc1ccccc1CSc1nnc(-c2cccnc2)n1Cc1ccco1 | i | i | -4.44* | i | i | -14.6
COc1ccc(-c2csc(N(CCCN(C)C)C(=O)c3ccccc3Cl)n2)cc1 | i | 11* | -2.36 | i | i | -4.1
